Experimental data as given in PubChem BioAssay.
Where “and” joins values, the source holds several entries; their conditions need not be identical. Equal entries are not always repeated. Calls of active or inactive are those of the source.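 How the source made its calls, unless noted: active means viability at or under a set limit in both replicates, limit being median viability minus 3 SD (cut at about 48% in these data, passing the limit was not always enough); inconclusive means at or under the limit in just one replicate; inactive means at or above the limit in both replicates.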

Experiments:
[1] = reduced viability of SK-BR-3 breast cancer cells – cell-based, 24 h, human, pilot screen (AID 572;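 active means viability at or below 10% of carrier control in both of two separate runs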;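 further: compound exposure lasted between 18 and 24 h rather than exactly 24 h; 100% = carrier-treated control wells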); conditions: SK-BR-3 viability, CellTiter-Glo luminescence, at 10 µM, stronger effect = lower value
[2] = HUVEC growth inhibition – cell-based, human, primary screen (AID 575;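 active means viability at or below 30% in both replicate assays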;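 further: 100% = median of untreated cell wells with 0.1% DMSO on each plate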); conditions: HUVEC proliferation, CellTiter-Glo luminescence, 72 h; at 10 µM; stronger effect = lower value
Procedure, shortened: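 Assay system: Primary human umbilical vein endothelial cells | Quantity: 1250 cells per well | Medium: Supplemented EBM, 2% fetal bovine serum | Detection: CellTiter-Glo luminescence measuring cellular ATP | Read-out: % viability vs DMSO wells | Plate: Collagen-coated 384-well format | Times: 72 h exposure, 37 °C, 5% CO2, 30 min RT equilibration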

[3] = H69AR cell proliferation blockers – human, duplicate replicates, primary screen (AID 580); conditions: H69AR lung tumor cells viability, ATP luminescence, 72 h; at 10 µM; stronger effect = lower value;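 further: 100% = mean luminescence of untreated wells and 0% = no signal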
[4] = MRP1 drug-resistance reversers in H69AR cells – cell-based, doxorubicin co-treatment, pilot screen (AID 601;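 active means viability loss from added drug above about 55%, and viability with drug at most 40%, in both replicates, limit read from the data, passing the limit was not always enough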); conditions: CellTiter-Glo, 72 h, at 10 µM; for differential viability (reversal): stronger effect = higher value
[5] = yeast transport mutant growth inhibition pilot in 384-well plates, post-Golgi transport modulator project (AID 636; in the data active means inhibition above about 31%); conditions: absorbance 615 nm, about 18 h, stronger effect = higher value
[6] = growth suppression of yeast trafficking mutant, preliminary HTS, modulators of trafficking downstream of Golgi apparatus project, 1536-format plate, OD 615 nm (AID 637; in the data active means inhibition above about 30%); conditions: yeast transport mutant growth, absorbance 615 nm, 18 h; stronger effect = higher value
[7] = H69AR cells + 2 uM doxorubicin, measured here: viability with 2 uM doxorubicin, stronger effect = lower value
[8] = H69AR cells, compound alone cytotoxicity

Structure (SMILES) | viability [1] | viability [2] | viability [3] | differential viability (reversal) ([4]; H69AR cells + 2 uM doxorubicin) | viability [4, 7] | viability [4, 8] | inhibition [5] | inhibition [6]
COc1cc(C(=O)NCC(=O)OCC(=O)c2ccc[nH]2)cc(OC)c1OC | 76% (inactive) | 101% (inactive) | 91.5% (inactive) | -3.86% (inactive) | 95.3% | 91.5% | -4.38% (inactive) | -0.55% (inactive)
Cc1ccc(N(C(C)C(=O)Nc2ccc(S(=O)(=O)N3CCOCC3)cc2)S(C)(=O)=O)cc1 (centres undefined) | 87% (inactive) | 106% (inactive) | 99.8% (inactive) | -6.04% (inactive) | 106% | 99.8% | -6.3% (inactive) | -7.9% (inactive)
Cc1ccc(N(CC2=NCCN2)c2cccc(O)c2)cc1 | 85% (inactive) and 113% (inactive) | 84.3% (inactive) and 64.3% (inactive) | 98.5% (inactive) and 92.6% (inactive) | -1.66% (inactive) and 11.9% (inactive) | 100% and 80.7% | 98.5% and 92.6% | -1.43% (inactive) and 1.17% (inactive) | -3.17% (inactive) and 0.5% (inactive)
CCOC(=O)c1ccc2[nH]c3c(c2c1)CCCCC3=O | 80% (inactive) | 105% (inactive) | 99.5% (inactive) | 8.96% (inactive) | 90.5% | 99.5% | -3.6% (inactive) | -0.73% (inactive)
COc1cccc(C(=O)NC2=NCCS2)c1 | 109% (inactive) | 100% (inactive) | 96.7% (inactive) | 12.1% (inactive) | 84.6% | 96.7% | -4.11% (inactive) | 0.32% (inactive)
O=C(C1CCN(C2CC(=O)N(c3ccc(F)cc3)C2=O)CC1)N1CCOCC1 (centres undefined) | 106% (inactive) | 105% (inactive) | 101% (inactive) | 4.69% (inactive) | 96.2% | 101% | -1.43% (inactive) | 4.43% (inactive)
Cn1ncc2c(Nc3ccccc3Br)ncnc21 | 109% (inactive) | 101% (inactive) | 106% (inactive) | 13.5% (inactive) | 92.8% | 106% | -7.67% (inactive) | -2.55% (inactive)
CCOC(=O)c1ccc(CNC(=O)C(Cc2c[nH]c3ccccc23)NC(C)=O)o1 (centres undefined) | 90% (inactive) | 90.3% (inactive) | 101% (inactive) | 8.63% (inactive) | 92.3% | 101% | -6.99% (inactive) | 0.36% (inactive)
NCCCCCc1nnc(SC/C=C/c2ccccc2)o1 | 99% (inactive) | 73.8% (inactive) | 89.9% (inactive) | 3.04% (inactive) | 86.9% | 89.9% | -6.85% (inactive) | 18.2% (inactive)
CN(C)CCCN1c2ccccc2CCc2ccc(Cl)cc21 | 78% (inactive) | 5.55% (active) | 65.2% (inactive) | 12% (inactive) | 53.2% | 65.2% | -0.26% (inactive) | 1.17% (inactive)
COCCNC(=O)C(c1ccc(C)o1)N(Cc1cccs1)C(=O)c1snc(C(N)=O)c1N (centres undefined) | 87% (inactive) | 86.8% (inactive) | 86.4% (inactive) | 0.375% (inactive) | 86% | 86.4% | 4% (inactive) | 12.7% (inactive)
COc1ccc(NC(=O)c2oc3ccccc3c2NC(=O)c2ccco2)cc1 | 90% (inactive) | 88.8% (inactive) | 78.4% (inactive) | -0.385% (inactive) | 78.8% | 78.4% | -4.59% (inactive) | -4.92% (inactive)
Cn1cnnc1Sc1nc2c(c(=O)n(C)c(=O)n2C)n1Cc1ccccc1Cl | 72% (inactive) | 98.5% (inactive) | 90.3% (inactive) | -2.15% (inactive) | 92.4% | 90.3% | -3.7% (inactive) | 0.91% (inactive)
COCCn1c(Sc2nc(C)cs2)nc2c1c(=O)[nH]c(=O)n2C | 85% (inactive) | 106% (inactive) | 101% (inactive) | 4.51% (inactive) | 96.6% | 101% | -5.07% (inactive) | 3.45% (inactive)
Cc1nc(NC2=NCN(CCCN3CCOCC3)CN2)nc2c(C)cccc12 | 158% (inactive) | 67.4% (inactive) | 53.4% (inactive) | -12.3% (inactive) | 65.8% | 53.4% | -4.34% (inactive) | 0.16% (inactive)
COc1ccc2c(c1)c(CC(=O)OCC(=O)O)c(C)n2C(=O)c1ccc(Cl)cc1 | 133% (inactive) | 66.8% (inactive) | 96.2% (inactive) | 5.33% (inactive) | 90.9% | 96.2% | -5.06% (inactive) | -0.67% (inactive)
C=CCN(CC=C)C(=O)c1ccncc1 | 115% (inactive) | 92.8% (inactive) | 102% (inactive) | -2.84% (inactive) | 104% | 102% | 0.68% (inactive) | -4.84% (inactive)

Structure (SMILES) | viability [1] | viability [2] | viability [3] | differential viability (reversal) ([4]; H69AR cells + 2 uM doxorubicin) | viability [4, 7] | viability [4, 8] | inhibition [5] | inhibition [6]
N#CC1=C(N)N(c2ccc(Oc3ccccc3)cc2)C(=O)C1 | 130% (inactive) | 106% (inactive) | 90.2% (inactive) | 8.2% (inactive) | 82% | 90.2% | -5.62% (inactive) | 0.48% (inactive)
C/C=C(\CS(=O)(=O)c1ccccc1)S(=O)(=O)c1ccccc1 | 110% (inactive) | 85.1% (inactive) | 6.84% (active) | -0.38% (inactive) | 7.22% | 6.84% | -0.91% (inactive) | -4.26% (inactive)
COc1ccc(C(=O)Nc2cccnc2)cc1C(=O)Nc1cccnc1 | 150% (inactive) | 79.9% (inactive) | 97.4% (inactive) | 2.72% (inactive) | 94.6% | 97.4% | 7.53% (inactive) | -3% (inactive)
CCN1CCN(c2nc3c(c(=O)n(C)c(=O)n3C)n2CCSc2ncccn2)CC1 | 116% (inactive) | 91.7% (inactive) | 94.8% (inactive) | 7% (inactive) | 87.8% | 94.8% | -5.07% (inactive) | -9.68% (inactive)
Cc1nc(NC(=O)c2csc3ccccc23)sc1C | 100% (inactive) | 83% (inactive) | 78.2% (inactive) | -3.3% (inactive) | 81.5% | 78.2% | 3.84% (inactive) | -2.74% (inactive)
C=CCn1c(SCn2nnc3ccccc3c2=O)nnc1-c1ccc(Br)cc1 | 97% (inactive) | 94.2% (inactive) | 89.1% (inactive) | 7.09% (inactive) | 82% | 89.1% | 43.2% (active) | 31.6% (active)
O=C(CSc1nc2ccccc2c(=O)n1Cc1ccco1)NCc1ccccc1 | 72% (inactive) | 82.6% (inactive) | 89.4% (inactive) | 3.12% (inactive) | 86.3% | 89.4% | -8.63% (inactive) | 0.73% (inactive)
Cc1nc(-c2coc3cc(OCC(=O)O)ccc3c2=O)cs1 | 93% (inactive) | 107% (inactive) | 90.5% (inactive) | 1.5% (inactive) | 89% | 90.5% | -5.14% (inactive) | -7.64% (inactive)
CCOCC(O)CS(=O)Cc1ccccc1 (centres undefined) | 111% (inactive) | 113% (inactive) | 98.5% (inactive) | 22.1% (inactive) | 76.4% | 98.5% | -6.67% (inactive) | -4.55% (inactive)
Cc1nc(C)n(C(C)CC(=O)O)n1 (centres undefined) | 103% (inactive) | 127% (inactive) | 103% (inactive) | 5.71% (inactive) | 97.2% | 103% | -4% (inactive) | 1.27% (inactive)
COCCNC(=O)C(c1ccc(C)o1)N(C(=O)c1snc(C(N)=O)c1N)c1ccc(C)cc1 (centres undefined) | 100% (inactive) | 87.5% (inactive) | 92.1% (inactive) | 9.05% (inactive) | 83.1% | 92.1% | -3.87% (inactive) | 3.64% (inactive)
CN(C)c1nc(N(C)C)nc(N(C)C)n1 | 95% (inactive) | 106% (inactive) | 96.8% (inactive) | -2.79% (inactive) | 99.6% | 96.8% | -1.69% (inactive) | -2.67% (inactive)
COc1cc2[nH]c3c(=O)n(CCN(C(C)C)C(C)C)cnc3c2cc1OC | 95% (inactive) | 99.1% (inactive) | 83.5% (inactive) | -0.365% (inactive) | 83.9% | 83.5% | -6.89% (inactive) | 4.91% (inactive)
CCOCCCNC(=O)C1CCC(CNS(=O)(=O)c2cccc3nsnc23)CC1 (centres undefined) | 102% (inactive) | 84.6% (inactive) | 88.3% (inactive) | -5.31% (inactive) | 93.6% | 88.3% | 0% (inactive) | -4.92% (inactive)
CN1CCC(=C2c3ccccc3C=Cc3ccccc32)CC1 | 100% (inactive) | 52.6% (inactive) | 82.4% (inactive) | 9.07% (inactive) | 73.4% | 82.4% | -0.65% (inactive) | 1% (inactive)
Cn1c(C(=O)NCc2cccnc2)cc2sccc21 | 115% (inactive) | 102% (inactive) | 93% (inactive) | -2.84% (inactive) | 95.8% | 93% | 5.21% (inactive) | 11.1% (inactive)
